Source: ChEMBL document CHEMBL1134519, “Synthesis, nicotinic acetylcholine receptor binding, and antinociceptive properties of 2-exo-2-(2'-substituted 5'-pyridinyl)-7-azabicyclo[2.2.1]heptanes. Epibatidine analogues” (J Med Chem, 2001)

Legend:
[1] = target: T1, Neuronal acetylcholine receptor; alpha4/beta2 (Rattus norvegicus, UniProt P09483+P12390); experiment: Inhibition of [3H]-nicotine binding at the nicotinic acetylcholine receptor alpha4-beta2; format: protein-complex assay
[2] = species: Mus musculus; experiment: Antinociception by tail-flick test in male ICR mice after intrathecal (i.t.) injection; format: functional
Method in brief: (§1)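 Male ICR mice injected intrathecally, free-hand between L4 and L6 while unanesthetized. Tail-flick latency was read before treatment (control 2-4 s) and 5 min after injection, with a 10 s cutoff. The result was expressed as %MPE = [(test − control)/(10 − control)] × 100. There were 8-12 mice per dose and at least four doses, and ED50 with 95% CL came from unweighted least-squares linear regression.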

[3] = Hill slope value of the compound
[4] = system: Mus musculus; experiment: Antinociception by tail-flick test in male ICR mice after intrathecal (i.t.) injection at 112 mg/kg; format: functional; method in brief: as §1
[5] = target: T1, Neuronal acetylcholine receptor; alpha4/beta2; experiment: Inhibition of [3H]epibatidine binding at the nicotinic acetylcholine receptor alpha4-beta2 in male rat cerebral cortex; format: tissue-based
[6] = target: T1, Neuronal acetylcholine receptor; alpha4/beta2; experiment: Non-specific binding in presence of 300 uM nicotine at nicotinic acetylcholine receptor alpha4-beta2 in rat cerebral cortex membranes; format: cell membranes, Membrane
[7] = system: Mus musculus; experiment: Antinociception by tail-flick test in male ICR mice after intrathecal (i.t.) injection, at 32.5 mg/kg; format: functional; method in brief: as §1
[8] = target: T1, Neuronal acetylcholine receptor; alpha4/beta2; experiment: Inhibition of […] binding at the nicotinic acetylcholine receptor alpha4-beta2 in male rat cerebral cortex; format: tissue-based
Method in brief: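 Male rat cerebral cortex homogenate (3 mg wet weight) was incubated with 0.5 nM [3H]epibatidine and 10-12 test concentrations, in buffer at pH 7.4 with 1% DMSO final, for 4 h at room temperature. Nonspecific binding was defined with 300 µM (-)-nicotine. Samples were filtered on PEI-soaked GF/B and counted by scintillation. IC50 came from at least three independent experiments by nonlinear regression, and Ki by Cheng-Prusoff.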

T1 sequence (P09483 whole entry): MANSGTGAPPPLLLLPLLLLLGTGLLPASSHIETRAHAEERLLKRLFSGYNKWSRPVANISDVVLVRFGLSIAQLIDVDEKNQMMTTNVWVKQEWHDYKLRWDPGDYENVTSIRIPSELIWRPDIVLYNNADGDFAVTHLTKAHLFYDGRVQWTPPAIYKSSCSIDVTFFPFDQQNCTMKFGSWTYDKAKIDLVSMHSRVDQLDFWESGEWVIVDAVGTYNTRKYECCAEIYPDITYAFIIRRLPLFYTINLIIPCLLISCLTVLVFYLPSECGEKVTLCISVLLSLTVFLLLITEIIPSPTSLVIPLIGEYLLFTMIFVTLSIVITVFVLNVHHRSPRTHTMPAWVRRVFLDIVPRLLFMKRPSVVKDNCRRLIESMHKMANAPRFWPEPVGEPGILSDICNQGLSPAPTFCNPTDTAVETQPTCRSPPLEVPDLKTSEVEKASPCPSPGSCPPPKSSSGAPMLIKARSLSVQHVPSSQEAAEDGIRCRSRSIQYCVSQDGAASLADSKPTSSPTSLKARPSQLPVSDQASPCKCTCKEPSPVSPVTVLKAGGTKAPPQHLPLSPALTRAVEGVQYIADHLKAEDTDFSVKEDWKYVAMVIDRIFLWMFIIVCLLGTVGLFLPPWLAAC
T1 sequence (P12390 whole entry): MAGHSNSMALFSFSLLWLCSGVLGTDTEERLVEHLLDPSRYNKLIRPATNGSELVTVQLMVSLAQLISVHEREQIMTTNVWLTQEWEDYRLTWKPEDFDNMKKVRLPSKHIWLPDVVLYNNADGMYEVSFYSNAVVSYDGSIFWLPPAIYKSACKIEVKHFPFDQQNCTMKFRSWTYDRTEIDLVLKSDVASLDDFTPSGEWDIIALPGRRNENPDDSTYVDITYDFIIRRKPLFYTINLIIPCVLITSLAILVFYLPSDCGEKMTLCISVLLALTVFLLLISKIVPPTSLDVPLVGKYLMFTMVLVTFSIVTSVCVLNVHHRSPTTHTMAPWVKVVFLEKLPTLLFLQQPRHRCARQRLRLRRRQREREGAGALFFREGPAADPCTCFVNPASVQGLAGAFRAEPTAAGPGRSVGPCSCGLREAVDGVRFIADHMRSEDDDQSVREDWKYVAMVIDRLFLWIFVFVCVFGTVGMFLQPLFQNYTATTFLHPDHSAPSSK

`CN1CCCC1c1ccc(F)nc1` (stereo not drawn) gave a Ki [1] of 1.03 nM.
With `Fc1ccc(C2CC3CCC2N3)cn1` (stereo not drawn) the ED50 [2] was 0.31 nM mouse-1 and the Hill coefficient [3] was 0.9.
`Nc1ccc(C2CC3CCC2N3)cn1` (stereo not drawn) showed an inhibition in vivo at 112 mg/kg [4] of 27%, a Ki [5] of 1.3 nM and a Hill coefficient [3] of 1.
With `c1cncc(C2CC3CCC2N3)c1` (stereo not drawn) [DESCHLOROEPIBATIDINE] the Ki [6] was 0.031 nM, the ED50 [2] was 0.2 nM mouse-1 and the Ki [5] was 0.02 nM. It also gave a Hill coefficient [3] of 0.8.
Work on `CN1CCCC1c1ccc(N)nc1` (stereo not drawn) yielded a Ki [1] of 81 nM.
For `CN(C)c1ccc(C2CC3CCC2N3)cn1` (stereo not drawn), the inhibition in vivo at 32.5 mg/kg [7] was 10% and the Hill coefficient [3] was 1.
`CN1CCCC1c1ccc(Cl)nc1` (stereo not drawn) gave a Ki [1] of 0.63 nM.
`CN1CCC[C@H]1c1cccnc1` [NICOTINE] gave an ED50 [2] of 74 nM mouse-1 and a Hill coefficient [3] of 0.9.
`Ic1ccc(C2CC3CCC2N3)cn1` (stereo not drawn) gave a Ki [6] of 0.48 nM and a Ki [5] of 0.07 nM.
For `CN1CCCC1c1ccc(Br)nc1` (stereo not drawn), the Ki [1] was 0.45 nM.
`Brc1ccc(C2CC3CCC2N3)cn1` (stereo not drawn) showed an ED50 [2] of 0.33 nM mouse-1, a Ki [5] of 0.023 nM and a Hill coefficient [3] of 0.9.
`CN1CCCC1c1ccc(O)nc1` (stereo not drawn) gave a Ki [1] of 1070 nM.
`Oc1ccc(C2CC3CCC2N3)cn1` (stereo not drawn) showed an ED50 [2] of 52.4 nM mouse-1 and a Hill coefficient [3] of 1.
Compound `Clc1ccc([C@@H]2C[C@H]3CC[C@@H]2N3)cn1` [(+)-EPIBATIDINE] has an ED50 [2] of 0.5 nM mouse-1.
Compound `Clc1ccc([C@H]2C[C@@H]3CC[C@H]2N3)cn1` [(-)-EPIBATIDINE] has an ED50 [2] of 0.6 nM mouse-1.
`O=c1ccc(C2CC3CCC2N3)c[nH]1` (stereo not drawn) gave a Ki [8] of 107 nM.
